Article PMC3417419 (British Journal of Pharmacology, 2012)
Where two headings read alike, the source gives them in different places.

Legend:
[1] = system: GluN2A- and GluN2B-containing NMDA receptors; settings: cited from earlier work
[2] = system: GluN1/GluN2B NMDA receptors; settings: non-competitive antagonist, block 'at most'; no reference given; cited from earlier work
native NMDA receptors = test: Whole-cell NMDA-evoked currents in cultured rat cortical neurones; type: cell-based; settings: for block of NMDA receptor-mediated currents, subset with greatest ifenprodil block: n= 7 cells
rat cortical neurones = test: NMDA-induced excitotoxicity assay in cortical cultures; type: cell-based; settings: NMDA 40 µM + glycine […], 1 h, DIV 7–10, assessed at 24 h
Summary of the method: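 Cortical neurones from E21 Sprague–Dawley rat embryos, grown in Neurobasal-A with B27, 1% rat serum and glutamine; AraC added at DIV 4. Before the assay, cultures moved to glycine-free non-trophic medium (10% MEM in HEPES salt-glucose medium). […] After 24 h, DAPI-stained pyknotic nuclei counted as percentage of total nuclei.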

[3] = biological target: GluN1/GluN2A and GluN1/GluN2D NMDA receptors; settings: ref Chen et al., 2008; cited from earlier work
[4] = biological target: GluN1/GluN2B NMDA receptors (Rattus norvegicus, UniProt P35439+Q00960); test: Two-electrode voltage-clamp; type: cell-based; settings: for antagonism of glutamate/glycine-evoked responses: TCN 213 10 µM
[5] = biological target: GluN1/GluN2A NMDA receptors (Rattus norvegicus, UniProt P35439+Q00959); test: Two-electrode voltage-clamp; type: cell-based; settings: for mean dose ratio (r): two-point glycine curves
GluN1 subunit = settings: ref Bettini et al. (2010); cited from earlier work
[6] = TCN 213 30 µM, NMDA 50 µM + glycine 3 µM

Sequence of GluN1/GluN2B NMDA receptors (Rattus norvegicus, UniProt P35439+Q00960) (Q00960 27-1482, other chains not shown): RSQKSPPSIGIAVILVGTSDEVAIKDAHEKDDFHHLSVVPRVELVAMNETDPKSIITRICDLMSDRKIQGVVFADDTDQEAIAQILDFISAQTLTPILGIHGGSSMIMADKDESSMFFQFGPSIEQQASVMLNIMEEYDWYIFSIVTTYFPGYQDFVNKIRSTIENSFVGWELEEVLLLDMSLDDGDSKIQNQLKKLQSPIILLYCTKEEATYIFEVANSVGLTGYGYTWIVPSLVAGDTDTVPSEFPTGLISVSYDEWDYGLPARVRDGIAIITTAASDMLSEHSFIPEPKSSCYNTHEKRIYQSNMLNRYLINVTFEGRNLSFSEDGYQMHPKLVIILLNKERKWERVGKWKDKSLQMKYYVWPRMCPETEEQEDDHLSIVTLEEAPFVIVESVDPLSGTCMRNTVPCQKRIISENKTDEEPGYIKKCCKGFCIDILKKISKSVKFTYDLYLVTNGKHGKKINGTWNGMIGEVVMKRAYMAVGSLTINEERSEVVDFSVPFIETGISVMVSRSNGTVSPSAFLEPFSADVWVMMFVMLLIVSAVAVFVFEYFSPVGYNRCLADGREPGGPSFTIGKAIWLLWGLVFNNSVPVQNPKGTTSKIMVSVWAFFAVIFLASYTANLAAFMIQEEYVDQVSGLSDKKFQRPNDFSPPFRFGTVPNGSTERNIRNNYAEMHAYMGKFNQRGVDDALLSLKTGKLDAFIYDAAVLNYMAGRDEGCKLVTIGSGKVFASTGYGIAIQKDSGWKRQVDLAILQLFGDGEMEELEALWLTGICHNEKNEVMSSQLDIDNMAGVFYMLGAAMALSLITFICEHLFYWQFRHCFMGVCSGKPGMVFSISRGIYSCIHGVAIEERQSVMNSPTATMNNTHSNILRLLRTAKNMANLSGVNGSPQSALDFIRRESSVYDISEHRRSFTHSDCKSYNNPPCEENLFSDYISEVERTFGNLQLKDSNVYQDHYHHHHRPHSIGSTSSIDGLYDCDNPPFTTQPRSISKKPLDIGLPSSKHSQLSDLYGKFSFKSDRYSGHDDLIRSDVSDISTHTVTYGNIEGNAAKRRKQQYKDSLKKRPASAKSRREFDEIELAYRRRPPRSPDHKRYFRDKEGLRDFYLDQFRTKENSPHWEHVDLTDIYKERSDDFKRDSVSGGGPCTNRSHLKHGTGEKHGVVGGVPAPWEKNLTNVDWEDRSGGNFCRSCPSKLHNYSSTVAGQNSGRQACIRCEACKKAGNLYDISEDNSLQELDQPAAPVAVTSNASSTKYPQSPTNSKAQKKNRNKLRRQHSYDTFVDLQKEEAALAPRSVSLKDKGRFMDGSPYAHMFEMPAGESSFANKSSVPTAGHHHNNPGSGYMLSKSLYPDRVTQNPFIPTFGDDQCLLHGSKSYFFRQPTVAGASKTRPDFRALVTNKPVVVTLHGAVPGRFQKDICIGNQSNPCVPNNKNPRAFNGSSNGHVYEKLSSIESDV
Sequence of GluN1/GluN2A NMDA receptors (Q00959 23-1464, other chains not shown): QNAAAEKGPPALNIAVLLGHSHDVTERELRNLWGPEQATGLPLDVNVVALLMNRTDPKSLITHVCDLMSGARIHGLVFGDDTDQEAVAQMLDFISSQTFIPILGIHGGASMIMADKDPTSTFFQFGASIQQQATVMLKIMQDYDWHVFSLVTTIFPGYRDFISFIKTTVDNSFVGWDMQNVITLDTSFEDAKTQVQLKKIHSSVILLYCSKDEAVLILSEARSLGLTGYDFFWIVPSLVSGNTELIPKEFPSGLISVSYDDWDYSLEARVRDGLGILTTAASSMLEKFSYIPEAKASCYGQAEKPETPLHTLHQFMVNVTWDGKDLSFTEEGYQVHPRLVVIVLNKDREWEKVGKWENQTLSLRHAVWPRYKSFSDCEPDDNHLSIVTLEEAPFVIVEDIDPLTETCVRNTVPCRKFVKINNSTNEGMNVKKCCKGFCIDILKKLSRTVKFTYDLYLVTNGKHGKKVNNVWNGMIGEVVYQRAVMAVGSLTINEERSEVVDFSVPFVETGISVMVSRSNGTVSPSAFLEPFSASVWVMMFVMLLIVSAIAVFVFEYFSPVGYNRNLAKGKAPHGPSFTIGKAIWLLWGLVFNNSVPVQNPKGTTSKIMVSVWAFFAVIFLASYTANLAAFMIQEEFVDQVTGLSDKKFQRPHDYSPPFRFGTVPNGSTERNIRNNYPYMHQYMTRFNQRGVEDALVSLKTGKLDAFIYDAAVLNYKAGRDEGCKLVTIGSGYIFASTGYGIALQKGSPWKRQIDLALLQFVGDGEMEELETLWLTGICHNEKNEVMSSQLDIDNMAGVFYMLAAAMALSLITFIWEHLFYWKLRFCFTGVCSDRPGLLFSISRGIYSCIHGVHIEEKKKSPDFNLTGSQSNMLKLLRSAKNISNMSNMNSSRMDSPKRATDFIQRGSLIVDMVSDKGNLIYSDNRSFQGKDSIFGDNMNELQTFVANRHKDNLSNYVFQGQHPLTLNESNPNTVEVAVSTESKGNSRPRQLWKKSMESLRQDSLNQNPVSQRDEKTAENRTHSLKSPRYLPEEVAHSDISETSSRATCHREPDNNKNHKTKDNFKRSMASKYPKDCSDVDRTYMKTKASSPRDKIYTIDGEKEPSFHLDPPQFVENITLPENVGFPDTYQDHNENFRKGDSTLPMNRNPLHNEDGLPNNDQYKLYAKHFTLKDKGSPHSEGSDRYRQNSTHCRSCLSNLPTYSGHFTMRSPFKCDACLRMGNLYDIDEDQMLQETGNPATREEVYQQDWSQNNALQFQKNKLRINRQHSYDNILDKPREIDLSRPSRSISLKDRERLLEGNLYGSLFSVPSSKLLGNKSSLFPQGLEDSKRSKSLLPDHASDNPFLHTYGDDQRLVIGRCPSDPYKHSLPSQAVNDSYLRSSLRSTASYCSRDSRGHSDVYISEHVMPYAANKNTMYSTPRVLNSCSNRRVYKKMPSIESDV

For `[N-]=[N+]=Nc1ccc(CC(=O)NC2CC(C(=O)O)Nc3cc(Cl)cc(Cl)c32)cc1` (centres unmarked) [CGP-61594], the “potency at GluN1/GluN2B compared with GluN1/GluN2A NMDA receptors” value ([1]; more potent at GluN1/GluN2B, ref Honer et al., 1998) is listed as 10 fold.

In the case of `O=C(Nc1ccccc1)N[C@@H]1C[C@@H](C(=O)O)Nc2cc(Cl)cc(Cl)c21` [L-689 560], the “selectivity for GluN2A- over GluN2B-containing NMDA receptors” value ([1]; ref Hess et al., 1996) is listed as 5 fold.

In the case of `CC(C(O)c1ccc(O)cc1)N1CCC(Cc2ccccc2)CC1` (centres unmarked) [ifenprodil], the “maximal block of current” value [2] is listed as 75–80%, the “reduction of NMDA + glycine evoked current, example cell” value (native NMDA receptors; ifenprodil 3 µM, 7 DIV pyramidal cell, NMDA 50 µM + glycine […]) is listed as “around 75%” and the “average block of NMDA receptor-mediated currents” value (native NMDA receptors; ifenprodil 3 µM, DIV 7–10, NMDA 50 µM + glycine […], −70 mV) is listed as 72 ± 2%. The “block of NMDA receptor-mediated currents, subset with greatest ifenprodil block” value (native NMDA receptors; ifenprodil 3 µM, DIV 7–10) was 78 ± 1% and the “NMDA-induced cell death (pyknotic nuclei) versus NMDA alone” value (rat cortical neurones; ifenprodil 3 µM) was “reduced significantly”.

For `O=C(O)c1cc(=O)c2c(Cl)cc(Cl)cc2[nH]1` [5,7 DCKA, 5,7 dichlorokynurenic acid], the “KB values at GluN1/GluN2A versus GluN1/GluN2D (Schild analysis)” value [3] is given as “indistinguishable”, the IC50 ([4]; read-out: Antagonist IC50) is given as 74 ± 10 nM and the IC50 ([4]; read-out: Antagonist IC50, [gly]= 10 EC50) is given as 4100 ± 400 nM. For the same molecule, the IC50 ([4]; read-out: Antagonist IC50, [gly]= EC50) was 490 ± 10 nM, the IC50 ([5]; read-out: Antagonist IC50, [gly]= 0.1 EC50 ([…] glycine) + 100 µM glutamate) was 130 ± 10 nM and the IC50 ([5]; read-out: Antagonist IC50, [gly]= 10 EC50 (15 µM glycine) + 100 µM glutamate) was 4100 ± 300 nM. The IC50 ([5]; read-out: Antagonist IC50, [gly]= EC50 ([…] glycine) + 100 µM glutamate) was 420 ± 30 nM and the “NMDA-induced cell death (pyknotic nuclei) versus NMDA alone” value (rat cortical neurones; 5,7 DCKA 10 µM) was “reduced significantly”.

In the case of `O=C(CSc1nnc(NCc2ccccc2)s1)NCC1CCCCC1` [TCN 213, N-(cyclohexylmethyl)-2-({5-[(phenylmethyl)amino]-1,3,4-thiadiazol-2-yl}thio)acetamide], the IC50 [4] is reported as over 300000 nM, the “antagonism of glutamate/glycine-evoked responses” value ([4]; 50 µM glycine, three glutamate concentrations) is reported as “no antagonism” and the “antagonism of glutamate/glycine-evoked responses” value ([4]; glycine low (0.1 × EC50)) is reported as “only modestly antagonized”. The “mean block of NMDA-evoked current” value [4, 6] was 2 ± 0.5%, the inhibition of currents ([4]; TCN 213 30 µM, glycine 1 and 10 times EC50) was “negligible inhibition” and the “mean dose ratio (r)” value ([5]; 10 µM TCN 213, glutamate 100 µM) was 5.20 ± 0.79. The “mean dose ratio (r)” value ([5]; 30 µM TCN 213, glutamate 100 µM) was 17.22 ± 1.69, the “Schild plot slope, 'free' fit” value ([5]; 95% confidence interval 0.94–1.31) was 1.13 and the IC50 ([5]; Antagonist IC50, [gly]= 0.1 EC50 ([…] glycine) + 100 µM glutamate) was 550 ± 50 nM. The IC50 ([5]; Antagonist IC50, [gly]= 10 EC50 (15 µM glycine) + 100 µM glutamate) was 40000 ± 3500 nM, the IC50 ([5]; Antagonist IC50, [gly]= EC50 ([…] glycine) + 100 µM glutamate) was 3500 ± 50 nM and the “block of glutamate/glycine-evoked current” value ([5]; TCN 213 10 µM, glutamate 100 µM, glycine 150 nM (0.1 × EC50)) was “Almost complete block”. For the same molecule, the “block of glutamate/glycine-evoked current” value ([5]; TCN 213 10 µM, glutamate 100 µM, glycine 15 µM (10 × EC50)) was “substantially less block”, the “dependence of antagonism on glutamate concentration” value ([5]; TCN 213 10 µM, glycine 50 µM, glutamate 0.1, 1, 10 × EC50) was “not dependent on the glutamate concentration” and the “expected block of current for a purely GluN2A-containing population” value ([5]; TCN 213 10 µM, glycine […], read from Figure 2A) was “around 75%”. For the same molecule, the “mean block of NMDA-evoked current” value [5, 6] was 78 ± 4%, the “reduction in amplitude of current response, example trace” value ([5]; TCN 213 30 µM, NMDA 50 µM + glycine 3 µM, single oocyte) was “approximately 75%” and the “selectivity GluN1/GluN2A over GluN1/GluN2B” value ([5]; from IC50 values at glycine = EC50) was “around 100 fold”. For the same molecule, the “surmountability of antagonism by increasing glycine” value ([5]; glutamate 100 µM, glycine 50 µM and above) was “surmountable”, the “concentration predicted to block fully the response” value ([5]; glycine 10 times EC50, extrapolation of Figure 2A) was “around 1 mM” and the “displacement of the GluN1 ligand MDL 105 519” value (GluN1 subunit) was “failed to displace”. The “average inhibition of NMDA receptor-mediated currents” value (native NMDA receptors; TCN 213 10 µM, DIV 7–10, NMDA 50 µM + glycine […], −70 mV) was 2 ± 3% and the “block of NMDA receptor-mediated currents, subset with greatest ifenprodil block” value (native NMDA receptors; TCN 213 10 µM, DIV 7–10) was 4 ± 2%.
